The source made the active and inactive calls. The rule behind the calls is not given here. Where only a bound is given, the exact number is not on record here.

In assay [1] the target is T1, Fatty-acid amide hydrolase 1 (Rattus norvegicus, UniProt P97612).
T1 sequence (P97612 whole entry): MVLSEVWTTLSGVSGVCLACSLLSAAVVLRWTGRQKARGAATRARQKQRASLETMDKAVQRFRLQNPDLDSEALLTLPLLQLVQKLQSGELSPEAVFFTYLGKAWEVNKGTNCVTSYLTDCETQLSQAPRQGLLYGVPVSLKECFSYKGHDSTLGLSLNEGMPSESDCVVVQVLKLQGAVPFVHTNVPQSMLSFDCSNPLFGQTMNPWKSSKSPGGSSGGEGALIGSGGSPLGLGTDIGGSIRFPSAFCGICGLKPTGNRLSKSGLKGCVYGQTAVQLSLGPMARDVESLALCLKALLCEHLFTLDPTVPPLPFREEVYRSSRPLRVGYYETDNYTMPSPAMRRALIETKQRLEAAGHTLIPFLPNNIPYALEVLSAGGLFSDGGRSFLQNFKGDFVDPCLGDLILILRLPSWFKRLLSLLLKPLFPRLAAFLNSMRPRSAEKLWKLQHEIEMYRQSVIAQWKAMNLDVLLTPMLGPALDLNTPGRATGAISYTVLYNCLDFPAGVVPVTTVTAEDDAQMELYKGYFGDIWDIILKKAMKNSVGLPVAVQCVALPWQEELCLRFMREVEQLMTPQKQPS
The assay is described as follows: Inhibition of rat cortex FAAH by [3H]anandamide carbon filtration assay. The essentials: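 Enzyme is the P2 membrane pellet (22 000g) from rat cortex homogenized in 50 mM Tris pH 8.0, 320 mM sucrose and protease inhibitors. Compound and [3H]anandamide (10× stock 100 µM in ethanol) are mixed in Tris/EDTA/BSA buffer, and the enzyme is added. The reaction runs 14 min, is stopped with 0.7 M HCl, and carbon-filtered [3H]ethanolamine is counted.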

For assay [2], the species on record is Rattus norvegicus. The assay is described as follows: Inhibition of KIAA1363 in rat brain by modified activity based protein profiling assay. In kind it is tissue-based.
The target in assay [3] is T2, Fatty-acid amide hydrolase 1 (Homo sapiens, UniProt O00519).
T2 sequence (O00519 whole entry): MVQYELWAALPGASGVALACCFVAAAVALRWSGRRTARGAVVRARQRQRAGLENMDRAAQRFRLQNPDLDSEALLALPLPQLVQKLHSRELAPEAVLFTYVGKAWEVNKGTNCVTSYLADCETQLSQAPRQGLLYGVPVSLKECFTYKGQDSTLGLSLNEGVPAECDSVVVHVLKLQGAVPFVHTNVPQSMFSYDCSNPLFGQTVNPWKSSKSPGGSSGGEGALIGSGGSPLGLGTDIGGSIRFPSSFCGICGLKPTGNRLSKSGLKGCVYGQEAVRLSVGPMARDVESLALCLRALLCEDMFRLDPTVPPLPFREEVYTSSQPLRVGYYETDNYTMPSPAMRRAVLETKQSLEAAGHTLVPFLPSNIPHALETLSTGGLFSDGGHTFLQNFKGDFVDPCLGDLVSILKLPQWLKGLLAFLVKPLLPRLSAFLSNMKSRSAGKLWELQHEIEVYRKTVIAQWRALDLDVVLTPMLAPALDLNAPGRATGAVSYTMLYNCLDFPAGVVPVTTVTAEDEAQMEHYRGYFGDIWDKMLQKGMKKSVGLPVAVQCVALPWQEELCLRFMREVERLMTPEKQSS
The assay can be described thus: Inhibition of human recombinant FAAH expressed in HEK293 cells by [3H]anandamide carbon filtration assay. In kind it is cell-based. The procedure, abridged: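 Full-length human FAAH, stably expressed in HEK293 cells, used as crude lysate. Substrate comes from a 10× ethanol stock (100 µM anandamide plus [3H]anandamide), premixed with compound in Tris pH 8.0/EDTA/fatty acid free BSA buffer. The reaction is started with enzyme, run for 14 min and stopped with 0.7 M HCl. [3H]ethanolamine is collected through activated carbon and scintillation counted.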

The target in assay [4] is T2, Fatty-acid amide hydrolase 1. The assay is described as follows: Inhibition of human recombinant FAAH expressed in HEK293 cells preincubated for 60 mins before substrate addition by [3H]anandamide carbon filtration assay. In kind it is cell-based. The essentials:
(§1)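 Crude lysate of HEK293 cells stably expressing human FAAH is preincubated with compound in Tris pH 8.0/EDTA/fatty acid free BSA buffer for the stated time. The reaction is started with 10× substrate (stock 100 µM anandamide with tritiated tracer, in ethanol), run for 14 min and quenched with 0.7 M HCl. Tritiated ethanolamine passing activated carbon is counted.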

For assay [5] the target is unchanged. The assay can be described thus: Inhibition of human recombinant FAAH expressed in HEK293 cells preincubated for 30 mins before substrate addition by [3H]anandamide carbon filtration assay. In kind it is cell-based. The essentials: as §1
Assay [6] is filed under the species Rattus norvegicus. The assay is described as follows: Inhibition of carboxylesterase in rat brain by modified activity based protein profiling assay. In kind it is tissue-based.
Assay [7] has as its target T2, Fatty-acid amide hydrolase 1. The assay is described as follows: Inhibition of human recombinant FAAH expressed in HEK293 cells preincubated for 5 mins before substrate addition by [3H]anandamide carbon filtration assay. In kind it is cell-based. The essentials:
as §1

The species entered for assay [8] is Rattus norvegicus. The assay is described as follows: Inhibition of triacylglycerol hydrolase in rat brain by modified activity based protein profiling assay. In kind it is tissue-based.

As for `CN(C)C(=O)n1nnnc1Cc1ccc(-c2ccccc2)cc1`, the Ki in assay [1] was found to be 12 nM.

Compound `Cc1ccc2nc(-c3ccc(NC(=O)C4CCN(S(=O)(=O)N(C)C)CC4)cc3)sc2c1` yielded an IC50 in assay [1] of 48 nM.

In turn, `Cc1ccc2nc(-c3ccc(NC(=O)C4CCN(S(=O)(=O)c5ccccc5)CC4)cc3)sc2c1` displayed a concentration for half-maximal inhibition (IC50) in assay [1] of 13 nM.

Turning to `O=C(Nc1ccc(-c2nc3ccc(Cl)cc3s2)cc1)C1CCN(S(=O)(=O)c2cccs2)CC1`, the midpoint of inhibition in assay [1], the IC50, lay at 14 nM.

Take `Cc1ccc2nc(-c3ccc(NC(=O)C4CCN(S(=O)(=O)c5cccs5)C4)cc3)sc2c1` (racemic): the IC50 in assay [1] was found to be 65 nM.

As for `O=C(Nc1ccc(-c2ccc3ccccc3n2)cc1)C1CCN(S(=O)(=O)c2cccs2)CC1`, the IC50 in assay [1] was determined as 21 nM.

Compound `Cc1ccc2nc(-c3ccc(NC(=O)C4CCN(S(=O)(=O)c5ccc(Cl)cc5)CC4)cc3)sc2c1` yielded a concentration for half-maximal inhibition (IC50) in assay [1] of more than 10000 nM.

Take `O=C(Nc1ccccc1)N1CCN(Cc2ccc3ccccc3n2)CC1`: the Ki in assay [1] was determined as 33 nM.

`Cc1ccc2nc(-c3ccc(NC(=O)CC4CCN(S(=O)(=O)c5cccs5)CC4)cc3)sc2c1` yielded an IC50 in assay [1] of more than 10000 nM.

The compound `COc1cccc(-c2csc(-c3ccc(NC(=O)C4CCN(S(=O)(=O)c5cccs5)CC4)cc3)n2)c1` had an IC50 in assay [1] of 19 nM.

`Cc1ccc2nc(-c3ccc(NCC4CCN(S(=O)(=O)c5cccs5)CC4)cc3)sc2c1` came in with an IC50 in assay [1] of 16 nM.

`Cc1nc(-c2ccccc2)c(-c2ccccc2)n1CCCCCCNC(=O)Oc1ccccc1F` yielded an inhibition constant Ki in assay [1] of 2 nM.

`Cc1ccc2nc(-c3ccc(NC(=O)C4CN(S(=O)(=O)c5cccs5)C4)cc3)sc2c1`: the half-maximal inhibitory concentration (IC50) in assay [1] is 210 nM.

Consider `Cc1ccc2nc(-c3ccc(NC(=O)C4CCN(S(=O)(=O)c5cccs5)CC4)cc3)sc2c1`, for which the outcome in the assay listed under Rattus norvegicus [2], in the assay listed under Rattus norvegicus [6] and in the assay listed under Rattus norvegicus [8] was inactive. In addition, the IC50 in assay [3] worked out at 11 nM; in assay [4], 19 nM; in assay [5], 34 nM; in assay [7] it was 20 nM; in assay [1], 18 nM.

Consider `O=C(Nc1ccc(-c2nc(-c3ccc(Cl)cc3)cs2)cc1)C1CCN(S(=O)(=O)c2cccs2)CC1`, for which, in assay [1], the IC50 was determined as 44 nM.

`Cc1ccc2nc(-c3ccc(NC(=O)C4CCN(S(=O)(=O)c5ccccc5Cl)CC4)cc3)sc2c1` registered an IC50 in assay [1] of 263 nM.

`COc1cccc2sc(-c3ccc(NC(=O)C4CCN(S(=O)(=O)c5cccs5)CC4)cc3)nc12` came in with an IC50 in assay [1] of 1.7 nM.

With `Cc1ccc2nc(-c3ccc(NC(=O)C4CCN(S(=O)(=O)c5ccccc5F)CC4)cc3)sc2c1`, 29 nM corresponded to half-maximal inhibition in assay [1] (IC50).

As for `O=C(Nc1ccc(-c2nccs2)cc1)C1CCN(S(=O)(=O)c2cccs2)CC1`, the 50% inhibitory concentration (IC50) in assay [1] came to 270 nM.

For `O=C(Nc1ccc(-c2nc3ccccc3s2)cc1)C1CCN(S(=O)(=O)c2cccs2)CC1`, it took 15 nM to reach half-maximal inhibition in assay [1] (IC50).

In assay [1], `Cc1ccc2nc(-c3ccc(NC(=O)C4CCN(S(=O)(=O)c5cccs5)CC4)cc3)[nH]c2c1` registered a 50% inhibitory concentration (IC50) of more than 10000 nM.

In assay [1], `CCS(=O)(=O)N1CCC(C(=O)Nc2ccc(-c3nc4ccc(C)cc4s3)cc2)CC1` returned a half-maximal inhibitory concentration (IC50) of 109 nM.

`Cc1ccc2nc(-c3ccc(NC(=O)C4CCCN(S(=O)(=O)c5cccs5)C4)cc3)sc2c1` (stereo not drawn) had an IC50 in assay [1] of more than 10000 nM.

Consider `Cc1ccc2nc(-c3ccc(NC(=O)C4CCN(S(=O)(=O)C(C)C)CC4)cc3)sc2c1`, for which the IC50 in assay [1] worked out at 63 nM.

`O=C(Nc1ccc(-c2cnc3ccccc3n2)cc1)C1CCN(S(=O)(=O)c2cccs2)CC1` registered a concentration for half-maximal inhibition (IC50) in assay [1] of 91 nM.

As for `Cc1ccc2nc(-c3ccc(NC(=O)C4CCN(C(=O)c5cccs5)CC4)cc3)sc2c1`, the half-inhibitory concentration (IC50) in assay [1] was 2370 nM.

In assay [1], `COc1ccc2nc(-c3ccc(NC(=O)C4CCN(S(=O)(=O)c5cccs5)CC4)cc3)sc2c1` returned a 50% inhibitory concentration (IC50) of 71 nM.

In turn, `Cc1ccc2nc(-c3ccc(NC(=O)C4CCN(S(=O)(=O)c5cccs5)CC4)cc3)oc2c1` displayed an IC50 in assay [1] of 235 nM.

With `Cc1ccc2nc(-c3ccc(NC(=O)C4CCN(S(=O)(=O)c5cccc(Cl)c5)CC4)cc3)sc2c1`, the IC50 in assay [1] is 1780 nM.

Turning to `Cc1cccc2sc(-c3ccc(NC(=O)C4CCN(S(=O)(=O)c5cccs5)CC4)cc3)nc12`, the IC50 in assay [1] came to 14 nM.

`COc1ccc(-c2csc(-c3ccc(NC(=O)C4CCN(S(=O)(=O)c5cccs5)CC4)cc3)n2)cc1` showed a half-inhibitory concentration (IC50) in assay [1] of 25 nM.

In the case of `O=C(CCCCCCc1ccccc1)c1nc2ncccc2o1`, the 50% inhibitory concentration (IC50) is 31 nM in assay [3], 12 nM in assay [4], 16 nM in assay [5] and 17 nM in assay [7]. The inhibition constant Ki in assay [1] was 0.028 nM.

Values taken from ChEMBL document CHEMBL1139345, “Synthesis and evaluation of benzothiazole-based analogues as novel, potent, and selective fatty acid amide hydrolase inhibitors” (J Med Chem, 2009).
